Compound activity deposited in PubChem by several laboratories.
CD11b adhes enh: CD11b/CD18-fibrinogen binding enhancement. K562 CD11b/CD18 adhesion to fibrinogen, ATPlite luminescence. hit rate 0.07% among 93,000. activation, % at 10 µM. P05107+P11215;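 active = 10 µM primary screen giving 50% or more activity, confirmed by 40% or more on retest at that dose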
sEH act: increases human soluble epoxide hydrolase activity | activation, % at 2 µM | hit rate 0.04% among 91,000 | purified human sEH enzymatic activity, activator screen | P34913; in the data active = activation above about 37%
Target sequence (P34913 whole entry, looked up): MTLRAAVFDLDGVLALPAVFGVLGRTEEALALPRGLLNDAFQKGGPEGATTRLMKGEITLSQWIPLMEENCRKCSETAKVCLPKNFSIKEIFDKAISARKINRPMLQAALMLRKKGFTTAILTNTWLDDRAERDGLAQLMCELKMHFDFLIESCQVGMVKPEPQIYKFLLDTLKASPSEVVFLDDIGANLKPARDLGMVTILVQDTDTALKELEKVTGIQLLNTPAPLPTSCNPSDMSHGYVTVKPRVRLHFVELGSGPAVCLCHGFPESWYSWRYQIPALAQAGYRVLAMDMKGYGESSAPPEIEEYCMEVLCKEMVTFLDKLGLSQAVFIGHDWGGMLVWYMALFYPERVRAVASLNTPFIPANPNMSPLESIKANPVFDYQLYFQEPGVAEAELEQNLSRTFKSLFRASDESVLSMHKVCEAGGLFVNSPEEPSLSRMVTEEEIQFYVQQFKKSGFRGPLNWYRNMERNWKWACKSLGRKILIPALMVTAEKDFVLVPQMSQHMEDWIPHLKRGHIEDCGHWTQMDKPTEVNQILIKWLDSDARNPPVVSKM
CD11b adhes inh: blocks human CD11b/CD18 adhesion to fibrinogen | inhibition, % at 10 µM | P05107+P11215 | AID 1497 | K562 CD11b/CD18 adhesion to fibrinogen, ATPlite luminescence; Mn2+ added to activate the integrin | hit rate 0.54% among 93,000;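 active = primary inhibition of 50% or more at 10 µM, then 40% or more on retest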
sEH inhibitor: soluble epoxide hydrolase (human) inhibition; P34913; recombinant human sEH enzymatic activity assay; inhibition, % at 2 µM; hit rate 0.34% among 91,000; in the data active = inhibition above about 80%
HIV Rev-RRE inh: disrupts HIV-1 Rev binding to RRE RNA. P05866. Rev peptide-RRE RNA binding, FRET. inhibition, % at 8 µM. hit rate 0.79% among 97,000;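 active = inhibition above the screen-wide mean plus 3 SD, cut at about 35% in these data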
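Test system: Cy5-tagged RRE RNA duplex with fluorescein-tagged Rev peptide; Probe or stimulus: labelled Rev peptide; Schedule: 5 min preincubation and 15 min binding, 25 °C; Signal: FRET fluorescence readout; Evaluation: % inhibition from 671/540 nm acceptor-to-donor ratio, scaled between controls; Control set: DMSO and neomycin B.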
Smad3 FoxH1 inh: Smad3 (human) transcription factor binding inhibition. P84022. TR-FRET Smad3/Dy647-FoxH1 peptide binding, europium anti-His. inhibition, % at 25 µM. hit rate 0.29% among 88,000. AID 630;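 active = compounds that reduce the energy-transfer binding signal between the protein and its labelled peptide by more than half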
Large screens that a line does not name were inactive; [ ] = another dose, or the depositor's remark. Sampled rows, rich in hits. Any-hit rate of the full collection: about 1.6%.

CCN(CC)c1ccc(/C=C2/C(=O)ON=C2C)cc1	none (no result: sEH act, sEH inhibitor, HIV Rev-RRE inh, Smad3 FoxH1 inh)
Cc1ccc(-c2cc(-c3ccccc3)c3c(N)c(S(C)(=O)=O)sc3n2)cc1	none
N#C/C(=C\c1ccc(O)c(O)c1)S(=O)(=O)c1ccccc1	CD11b adhes inh 81.8 (no result: Smad3 FoxH1 inh)
O=C(O)c1ccccc1-c1ccccc1C(=O)NCCCO	sEH act 37.1 (no result: CD11b adhes enh, CD11b adhes inh)
CC(=O)c1cccc(NC(=O)CN(c2ccccc2F)S(C)(=O)=O)c1	none
COc1ccc2oc(=O)c(-c3nnc(NCc4ccco4)s3)cc2c1	HIV Rev-RRE inh 43.0
CCO[P@]1(=O)OC[C@@H]2O[C@H](n3cnc4c(N)ncnc43)[C@H](O)[C@H]2O1	none (no result: CD11b adhes enh, sEH act, CD11b adhes inh, sEH inhibitor, HIV Rev-RRE inh)
Cc1ccc(Cl)cc1NC(=O)CC(O)(C(F)(F)F)C(F)(F)F	CD11b adhes inh 98.5
c1ccc(-c2nnc(CN3CCC4(CC3)OCCO4)o2)cc1	none
S=C(S)NCCCn1ccnc1	none (no result: CD11b adhes enh, sEH act, CD11b adhes inh, sEH inhibitor, HIV Rev-RRE inh)
CCOC(=O)c1[nH]c2ccc(Br)cc2c1NC(=O)CNC	CD11b adhes enh 104.5
CC(=O)c1sc2nc(-c3cccs3)cc(C(F)(F)F)c2c1N	HIV Rev-RRE inh 107[fluorescence artefact?]
